Experimental data pooled from the literature.
Protocols differ between the studies behind these lines.
Target: Casein kinase I isoform delta (CSNK1D, Homo sapiens, UniProt P48730)

Cc1c(NC(=O)c2cc(C(N)=O)nc3cc(F)ccc23)c(C(F)(F)F)nn1Cc1ccc(C(C)(C)C)cc1  remaining binding (cell-free assay, competition with immobilised ligand; 1 µM): 81%
O=C(c1ccc(Nc2ncc(Cl)c(-c3ccc(Cl)s3)n2)cc1)N1CCC(N2CCCC2)CC1  remaining binding (binding, competition with immobilised ligand; 1 µM): 100%
N#Cc1ccccc1CSc1nnc2c(n1)[nH]c1ccccc12  remaining binding (binding, competition with immobilised ligand; 10 µM): 86%
CC1CCCN1c1nccc(-c2cnn3ncccc23)n1 (stereo not drawn)  remaining binding (binding; 1 µM): 100%
COc1cnc(Nc2cccc(S(N)(=O)=O)c2)nc1N1CCN(c2ccccc2)CC1  remaining binding (binding, competition with immobilised ligand; 1 µM): 97%
C[C@@H]1CCN(c2nccc(-c3cnn4ncccc34)n2)C1  remaining binding (binding; 1 µM): 64%
CN(C)CC#Cc1ccc(OCCCc2sc(N3CCc4cccc(C(=O)Nc5nc6ccccc6s5)c4C3)nc2C(=O)O)c(F)c1  remaining binding (cell-free assay, competition with immobilised ligand; 1 µM): 95%
O=C(NCCCN1CCOCC1)c1ccc(Nc2nccc(-c3cc4ccccc4s3)n2)cc1  remaining binding (binding, competition with immobilised ligand; 1 µM): 92%
NC(=O)c1nc(Nc2ccccc2)sc1NC(=O)C1CCCCC1  remaining binding (cell-free assay, competition with immobilised ligand; 10 µM): 6.8%
CNC(=O)Nc1ccc2c(c1)CC[C@@]21OC(=O)N(CC(=O)N(Cc2ccc(F)cc2)[C@@H](C)C(F)(F)F)C1=O  remaining binding (cell-free assay, competition with immobilised ligand; 1 µM): 99%
N[C@@H]1CCN(c2nccc(-c3cnn4ncccc34)n2)C1  remaining binding (binding; 1 µM): 14%
Nc1ncc2c(n1)-c1c([nH]c3ccc(C#CC4CC4)cc13)CCCC2  remaining binding (binding, competition with immobilised ligand; 1 µM): 91%
CC(C)(C)c1ccc(-c2nc(CBr)nn2-c2cccc(O)c2)cc1  remaining binding (cell-free assay, competition with immobilised ligand; 10 µM): 82%
F[C@@H]1CCN(c2nccc(-c3cnn4ncccc34)n2)C1  remaining binding (binding; 1 µM): 83%
CCOCCn1cc(C(=O)Nc2ccc(-n3nc(-c4cccnc4)cc3C(F)(F)F)cn2)ccc1=O  remaining binding (cell-free assay, competition with immobilised ligand; 1 µM): 100%
O=C(c1ccc(Nc2ncc(Cl)c(-c3cc4ccccc4s3)n2)cc1)N1CCC(N2CCCC2)CC1  remaining binding (binding, competition with immobilised ligand; 1 µM): 100%
CN(c1nccc(-c2cnn3ncccc23)n1)C1CC1  remaining binding (binding; 1 µM): 100%
COc1cnc(Nc2cccc(S(N)(=O)=O)c2)nc1N1CCN(c2ccccc2)C(=O)C1  remaining binding (binding, competition with immobilised ligand; 1 µM): 98%
C[C@@H]1CN(c2cc(-c3n[nH]c4ccc(OC5(C)CC5)cc34)ncn2)C[C@H](C)O1  remaining binding (cell-free assay, competition with immobilised ligand; 0.1 µM): 80%
O=C(NCC1CCOCC1)c1n[nH]cc1NC(=O)c1c(F)cccc1F  remaining binding (binding, competition with immobilised ligand; 1 µM): 77%
CNC(=O)Nc1ccc2c(c1)[C@@]1(CC2)OC(=O)N(CC(=O)N(Cc2ccc(F)cc2)[C@@H](C)C(F)(F)F)C1=O  remaining binding (cell-free assay, competition with immobilised ligand; 1 µM): 100%
C=CC(=O)N1CCC(C(=O)NCC(=O)N2CCN(c3nc(-c4cnc(N)nc4C(F)F)nc(N4CCOCC4)n3)CC2)CC1  remaining binding (binding, competition with immobilised ligand; 1 µM): 100%
Cc1cc(C)c(-n2ccn3nc(-c4cccnc4)cc23)cc1NC(=O)c1cc(C#N)cc(S(F)(F)(F)(F)F)c1  remaining binding (cell-free assay, competition with immobilised ligand; 0.1 µM): 100%
CN(C)c1ncc(F)c(-c2cnn3ncccc23)n1  remaining binding (binding; 1 µM): 100%
